Measured values taken from article PMC3741069 (Biochemistry, 2013).
Where a chain is given by its changes, count along the chain named.

Experiments:
Experiment in all cases: spectral perturbation titration
Type in all cases: binding
nitrate reductase (NarB) [1] = target: T1, nitrate reductase (NarB) (Synechococcus elongatus, UniProt P39458)
T1 sequence (P39458 15-729): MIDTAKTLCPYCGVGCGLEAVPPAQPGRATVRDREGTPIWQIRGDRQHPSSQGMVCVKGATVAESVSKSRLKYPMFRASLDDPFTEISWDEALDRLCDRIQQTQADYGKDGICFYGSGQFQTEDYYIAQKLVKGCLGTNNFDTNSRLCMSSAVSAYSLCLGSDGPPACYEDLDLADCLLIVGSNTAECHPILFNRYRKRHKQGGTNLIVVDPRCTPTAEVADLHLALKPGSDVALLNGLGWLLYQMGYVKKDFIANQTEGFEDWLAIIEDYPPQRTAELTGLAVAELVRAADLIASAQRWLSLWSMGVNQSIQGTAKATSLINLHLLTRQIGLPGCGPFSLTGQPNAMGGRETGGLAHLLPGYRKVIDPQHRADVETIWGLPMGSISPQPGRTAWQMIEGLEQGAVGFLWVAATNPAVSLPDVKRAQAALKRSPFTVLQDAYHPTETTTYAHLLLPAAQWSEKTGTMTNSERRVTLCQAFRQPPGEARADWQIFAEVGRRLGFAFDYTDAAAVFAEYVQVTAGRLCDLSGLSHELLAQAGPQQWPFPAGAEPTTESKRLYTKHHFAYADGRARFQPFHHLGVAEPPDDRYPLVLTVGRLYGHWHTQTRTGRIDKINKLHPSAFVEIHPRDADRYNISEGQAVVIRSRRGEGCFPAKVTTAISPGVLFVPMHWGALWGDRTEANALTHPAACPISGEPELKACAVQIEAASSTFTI
In short: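 Recombinant wild-type Synechococcus sp. PCC 7942 NarB had its first 14 residues deleted and a C-terminal His6 tag. It was expressed in E. coli DH5a with 100 μM molybdate and purified by Co affinity, DEAE and gel filtration. Oxidized enzyme was titrated with ferredoxin (read at 420 minus 600 nm) or nitrate (read at 400 minus 470 nm; change at saturating nitrate taken as 100% complex). Kd came from a single binding isotherm fit.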

nitrate reductase (NarB) [2] = target: T2, nitrate reductase (NarB) (Synechococcus elongatus, UniProt P39458, K72Q)
T2 sequence (P39458 15-729 K72Q): T1 sequence (P39458 15-729) with K58Q
In short: (§1)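 Single-residue NarB variants were made by site-directed mutagenesis and expressed and purified as for wild type (His6, Co affinity, DEAE, gel filtration). Complex formation with ferredoxin or nitrate was followed by difference absorbance at variant-specific wavelength pairs chosen for signal:noise. The change at saturating nitrate was taken as 100% complex. Kd came from fitting perturbation magnitude against ligand concentration to a single binding isotherm.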

nitrate reductase (NarB) [3] = target: T3, nitrate reductase (NarB) (Synechococcus elongatus, UniProt P39458, K72R)
T3 sequence (P39458 15-729 K72R): T1 sequence (P39458 15-729) with K58R
In short: as §1

O=[N+]([O-])O [nitrate]
Kd (nitrate reductase (NarB) [1]): 1 ± 0.3 µM | Kd (nitrate reductase (NarB) [2]): 8 ± 2.3 µM | Kd (nitrate reductase (NarB) [3]): 15.5 ± 5 µM
